Data from PMC4390023 (The British journal of nutrition, 2013).
“Also recorded” adds a separate entry of the source. Each block holds one compound with its values, some of them ahead of it.

What was measured:
[1] = test system: RARγ; settings: cited from earlier work
[2] = test system: RARα; settings: cited from earlier work
[3] = test system: RARβ; settings: cited from earlier work
[4] = rats maintained on DR; cited from earlier work
[5] = test system: retinol transporter; settings: cited from earlier work
[6] = Study 1 tissue and serum ROH, αR and DR by HPLC; assay type: in vivo, rat; settings: for Lung ROH concentration / Spleen ROH concentration: rats, 50 nmol/d oral, 5 weeks, mean, n 10
[7] = cited from earlier work; for Estimates of bioactivity in rats, that of ROH: ref estimates of the 1950's
[8] = Study 1 growth assay; assay type: in vivo, rat; settings: for Bioactivity compared with retinol: from body weights and area-under-the-response curves, equimolar 50 nmol/d; for Area-under-the growth curve, difference from control / Bioactivity from area-under-the growth curve, % of retinol / Bioactivity from final body weight, % of retinol / Final body weight / Area-under-the growth curve: rats, 50 nmol/d for 5 weeks; for Bioactivity from area-under-the growth curve, % of retinol: control subtracted, relative to retinol group; for Bioactivity from final body weight, % of retinol: difference from control relative to retinol group; for Final body weight / Area-under-the growth curve: mean, n 10; for Area-under-the growth curve: trapezoidal
How it was run: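 Weanling (21-d) male Sprague Dawley rats (n 40) were fed a vitamin A-deficient diet and weighed daily. At week 9 they were split into four weight-matched groups (n 10) and given 50 nmol/d oral retinoid acetate in 100 µl cottonseed oil, or vehicle alone. Rats were killed 5 weeks after dosing began. Body-weight AUC was by trapezoidal approximation, and bioactivity from ending weights versus the retinol group. ANOVA; means (SD).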

[9] = high doses given to dams; not to the extent of retinoic acid alone; cited from earlier work
[10] = Study 2 interaction study: graded αR with 70 nmol ROH/d, serum and liver; assay type: in vivo, rat; settings: for Liver αR / Total dose liver retention: 3 weeks
How it was run: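 Each received oral daily 70 nmol reference retinoid plus 0, 17.5, 35 or 70 nmol test retinoid (as acetate) in 100 µl cottonseed oil. Rats were killed after 3 weeks. Serum and saponified liver were run on isocratic C18 HPLC-UV in acetonitrile:water 87.5:12.5 with 10 mM ammonium acetate. ANOVA; means (SD).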

[11] = Study 3 retinol and α-retinol in liver, kidney and serum after the final dose; assay type: in vivo, rat; settings: for Liver αR: 3.5 µmol/day for 21 days, n 5
[12] = in vitro and in vivo models; cited from earlier work
[13] = test system: apo-RBP; settings: cited from earlier work
[14] = Study 3 toxicity study: serum chemistry panel and liver histology; assay type: in vivo, rat; settings: 3.5 µmol/d for 21 d; for Hepatotoxicity: rats killed 1, 8 and 15 d after the last dose
[15] = given intraperitoneally; cited from earlier work

Structure (SMILES): CC1=C(/C=C/C(C)=C/C=C/C(C)=C/C(=O)O)C(C)(C)CC=C1 [3,4-Didehydroretinoic acid]
Affinity for RARγ [1]: same affinity as retinoic acid
Affinity for RARα [2]: same affinity as retinoic acid
Affinity for RARβ [3]: same affinity as retinoic acid

Lung ROH concentration [6]: not detected
Spleen ROH concentration [6]: not detected
Serum DR in DR-dosed rats, times less than serum ROH in ROH-dosed rats ([6]; study 1): 2.6 times
Structure (SMILES): CC1=C(/C=C/C(C)=C/C=C/C(C)=C/CO)C(C)(C)CC=C1 [3,4-Didehydroretinol, 3,4-didehydroretinol]
Retina integrity [4]: normal retina integrity
Rate of carriage by the retinol transporter from the intestine [5]: at the same rate as ROH
Biological activity compared with ROH [7]: 40%
Estimates of bioactivity in rats, that of ROH [7]: 40%
Bioactivity compared with retinol [8]: 120–130%
Area-under-the growth curve, difference from control [8]: 1000
Bioactivity from area-under-the growth curve, % of retinol [8]: 127%
Bioactivity from final body weight, % of retinol [8]: 119%
Final body weight [8]: 560 g
Area-under-the growth curve [8]: 1867 g·days

Structure (SMILES): CC(=O)OC/C=C(C)/C=C/C=C(C)/C=C/C1=C(C)C=CCC1(C)C [3,4-didehydroretinyl acetate]
Terata in fetuses [9]: caused terata in fetuses

Kidney ROH relative to liver ROH ([6]; study 1): 7 times
Liver reserves, times less than deficiency cut-off (<70 nmol ROH/g liver) ([6]; study 1, ROH group): 14 times
Structure (SMILES): CC1=C(/C=C/C(C)=C/C=C/C(C)=C/CO)C(C)(C)CCC1 [Retinol, retinol, reference compound]
Area-under-the growth curve, difference from control [8]: 787
Bioactivity from area-under-the growth curve, % of retinol [8]: 100%
Bioactivity from final body weight, % of retinol [8]: 100%
Final body weight [8]: 546 g
Area-under-the growth curve [8]: 1654 g·days

Structure (SMILES): CC(=O)OC/C=C(C)/C=C/C=C(C)/C=C/C1=C(C)CCCC1(C)C [retinyl acetate, reference compound]
Terata in fetuses [9]: caused terata in fetuses

Structure (SMILES): CC1=CCCC(C)(C)C1/C=C/C(C)=C/C=C/C(C)=C/CO (stereo not drawn) [α-Retinol, α-retinol]
Liver αR ([10]; 17.5 nmol αR/d + 70 nmol ROH/d): 262 (SD 34) nmol/liver
Total dose liver retention ([10]; 17.5 nmol αR/d + 70 nmol ROH/d): 71.3%
Liver αR ([10]; 35 nmol αR/d + 70 nmol ROH/d): 449 (SD 23) nmol/liver
Total dose liver retention ([10]; 35 nmol αR/d + 70 nmol ROH/d): 61.1%
Liver αR ([10]; 70 nmol αR/d + 70 nmol ROH/d): 893 (SD 138) nmol/liver
Total dose liver retention ([10]; 70 nmol αR/d + 70 nmol ROH/d): 60.7%
Serum αR ([10]; study 2, 17.5-70 nmol αR/d + 70 nmol ROH/d): undetectable
Cumulative αR doses recovered in the liver ([10]; study 2, with 70 nmol ROH/d): 61–71%
α-Retinyl esters circulating in the blood, share of total retinol ([11]; at αR concentrations >1.7 µmol/g liver): > 10%
Lung ROH concentration [6]: not detected
Spleen ROH concentration [6]: not detected
Cumulative αR doses recovered in the liver ([6]; study 1, ROH not made available): 0.3%
Serum ROH concentration ([6]; study 1, rats fed 50 nmol/d): ≤ 0.10 µmol/L
Induction of signs of hypervitaminosis A [12]: very effective at inducing signs of hypervitaminosis A
Binding in vitro with apo-RBP [13]: failed to bind
Toxicity compared with control rats [14]: No toxicity was evident
Hepatotoxicity [14]: no hepatotoxicity occurred
Stellate cell hypertrophy ([14]; liver sections, hematoxylin and eosin): No stellate cell hypertrophy was detected
Activity relative to retinol (ROH), growth-promoting activity in rats [7]: 2.1%
Bioactivity [7]: 2.6%
Biopotency versus US Pharmacopeia Vitamin A Reference Standard ([7]; rat growth and liver storage bioassays): approximately 2%
Estimates of bioactivity in rats, that of ROH [7]: 2%
Biopotency of all-trans-retinyl acetate ([7]; ref previous reports): 2%
Growth rate relative to ROH ([8]; classic growth assay, 50 nmol/d): about 50%
Bioactivity compared with retinol [8]: 40–50%
Area-under-the growth curve, difference from control [8]: 298
Final body weight [8]: 508 g
Area-under-the growth curve [8]: 1165 g·days

Liver αR ([11]; day 1 after final dose): 2300 nmol/g
Liver αR ([11]; day 8 after final dose): 1750 nmol/g
Liver αR ([11]; day 15 after final dose): 1770 nmol/g
Structure (SMILES): CC(=O)OC/C=C(C)/C=C/C=C(C)/C=C/C1C(C)=CCCC1(C)C (stereo not drawn) [α-retinyl acetate]
Growth of hamsters [15]: sustains growth of hamsters
Hepatotoxicity [14]: No hepatic toxicity was observed; also recorded: No hepatotoxicity was noted
